Results taken from ChEMBL document CHEMBL4038284, “Synthesis of novel quinoline-based 4,5-dihydro-1H-pyrazoles as potential anticancer, antifungal, antibacterial and antiprotozoal agents” (Eur J Med Chem, 2017).
Values after ≈ are worked out from the molar mass of the structure shown.

How the values were obtained:
[1] = system: Trypanosoma cruzi; assay: Antitrypanosomal activity against Trypanosoma cruzi Tulahuen intracellular amastigote harboring LacZ infected in human U937 cells after 72 hrs by CPRG/Nonidet reagent based spectrophotometric method; assay type: functional, cell-based; details: U-937, 72 h
Procedure, shortened: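 U-937 cells at 2.5 × 10^5 cells/mL in RPMI-1640 with 10% serum and 0.1 µg/mL PMA were infected with β-galactosidase-transfected Tulahuen epimastigotes at 5 parasites per cell. Infected cells were exposed to 50, 12.5, 3.125 and 0.78 µg/mL for 72 h. CPRG (100 uM) and 0.1% Nonidet P-40 were added for 3 h, read at 570 nm. EC50 by Probit. Triplicate, at least two experiments; benznidazole as reference.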

[2] = system: Staphylococcus aureus; assay: Antibacterial activity against methicillin-resistant Staphylococcus aureus ATCC 43300 after 24 hrs by resazurin dye based microdilution assay; assay type: functional; details: ATCC 43300, 24 h
Procedure, shortened: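 Broth microdilution in Mueller Hinton broth, inoculum 5 × 10^5 – 8 × 10^5. Compound stocks diluted in MHB with 5% DMSO and 0.1% Tween 80. Incubation 24 h at 35-37 °C. MIC is the lowest concentration with visible growth inhibition and/or by resazurin (1 mg/mL) read-out. Gentamicin as control. Run in duplicate, replicated at least three times.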

[3] = system: Staphylococcus aureus; assay: Antibacterial activity against vancomycin-intermediate Staphylococcus aureus after 24 hrs by resazurin dye based microdilution assay; assay type: functional
Procedure, shortened: (§1)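 MIC taken as the lowest concentration giving visible inhibition and/or by resazurin (1 mg/mL). Gentamicin was the control. Run in duplicate, repeated at least three times.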

[4] = system: Cryptococcus neoformans; assay: Growth inhibition of Cryptococcus neoformans ATCC 32264 at 62.5 ug/ml incubated for 48 hrs under dark condition by broth microdilution method relative to control; assay type: functional; details: ATCC 32264, 48 h, read-out: GI
Procedure, shortened: (§2)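 CLSI M27-A3 broth microdilution in RPMI-1640, DMSO ≤1%. Inoculum 1-5 × 10^3 CFU/mL. Incubated 48 h at 30 °C, dark. % inhibition = 100 − (OD405 test − sterility control)/(OD405 growth control − sterility control), with growth and sterility control wells. Triplicate.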

[5] = system: Candida albicans; assay: Growth inhibition of Candida albicans ATCC 10231 at 125 ug/ml incubated for 48 hrs under dark condition by broth microdilution method relative to control; assay type: functional; details: ATCC 10231, 48 h, read-out: GI; procedure, shortened: as §2
[6] = system: Neisseria gonorrhoeae; assay: Antibacterial activity against beta lactamase positive Neisseria gonorrhoeae ATCC 31426 by oxidase test; assay type: functional
Procedure, shortened: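 Agar dilution MIC on GC agar with 1% isovitalex containing increasing compound concentrations. Plates inoculated with about 1×10^4 CFU (5 µL). MIC is the lowest concentration that inhibited growth, with growth confirmed by oxidase test. Run in duplicate, repeated at least three times.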

[7] = system: Candida albicans; assay: Growth inhibition of Candida albicans ATCC 10231 at 62.5 ug/ml incubated for 48 hrs under dark condition by broth microdilution method relative to control; assay type: functional; details: ATCC 10231, 48 h, read-out: GI; procedure, shortened: as §2
[8] = system: Staphylococcus aureus; assay: Antibacterial activity against methicillin-sensitive Staphylococcus aureus ATCC 25923 after 24 hrs by resazurin dye based microdilution assay; assay type: functional; details: ATCC 25923, 24 h; procedure, shortened: as §1
[9] = system: Cryptococcus neoformans; assay: Growth inhibition of Cryptococcus neoformans ATCC 32264 at 125 ug/ml incubated for 48 hrs under dark condition by broth microdilution method relative to control; assay type: functional; details: ATCC 32264, 48 h, read-out: GI; procedure, shortened: as §2
[10] = system: Leishmania panamensis; assay: Antileshmanial activity against EpiR/GFP fused Leishmania panamensis MHOM/CO/87/UA140 intracellular amastigotes infected in human […] cells after 72 hrs by flow cytometric method; assay type: functional, cell-based; details: MHOM/CO/87/UA140, 72 h
Procedure, shortened: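 PMA-treated U-937 cells (3 × 10^5 cells/mL) infected with stationary-phase GFP L. panamensis promastigotes (15:1), 3 h at 34 °C, then washed. After 24 h, compounds added at 50, 12.5, 3.125 and 0.78 µg/mL for 72 h at 37 °C. EC50 by Probit; triplicate, two experiments.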

[11] = system: Klebsiella pneumoniae; assay: Antibacterial activity against carbapenemase positive Klebsiella pneumoniae BAA 1705 after 24 hrs by resazurin dye based microdilution assay; assay type: functional; details: BAA 1705, 24 h; procedure, shortened: as §1
[12] = system: Candida albicans; assay: Growth inhibition of Candida albicans ATCC 10231 at 7.8 ug/ml incubated for 48 hrs under dark condition by broth microdilution method relative to control; assay type: functional; details: ATCC 10231, 48 h, read-out: GI; procedure, shortened: as §2
[13] = system: Cryptococcus neoformans; assay: Growth inhibition of Cryptococcus neoformans ATCC 32264 at 250 ug/ml incubated for 48 hrs under dark condition by broth microdilution method relative to control; assay type: functional; details: ATCC 32264, 48 h, read-out: GI; procedure, shortened: as §2
[14] = system: Candida albicans; assay: Antifungal activity against Candida albicans ATCC 10231 incubated for 48 hrs under dark condition by broth microdilution method; assay type: functional; details: ATCC 10231, 48 h
Procedure, shortened: (§3)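 CLSI M27-A3 broth microdilution in RPMI-1640, DMSO ≤1%, compounds at 250-0.98 µg/mL final. Inoculum 1-5 × 10^3 CFU/mL. Incubated 48 h at 30 °C in a moist dark chamber, read at OD405. MIC80 and MIC50 taken from % inhibition dose-response curves (mean ± SEM, triplicate). Amphotericin B was the positive control.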

[15] = system: Pseudomonas aeruginosa; assay: Antibacterial activity against Pseudomonas aeruginosa ATCC 27853 after 24 hrs by resazurin dye based microdilution assay; assay type: functional; details: ATCC 27853, 24 h; procedure, shortened: as §1
[16] = system: U-937; assay: Cytotoxicity against human U937 cells after 72 hrs by MTT assay; assay type: cell-based; details: u-937, 72 h
Procedure, shortened: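 Exponentially growing U-937 at 1 × 10^5 cells/mL in RPMI-1640 with 10% FBS were exposed to 200, 50, 12.5 and 3.125 µg/mL for 72 h at 37 °C, 5% CO2. MTT for 3 h, stopped with isopropanol/SDS, formazan read at 570 nm, blank-corrected. LC50 by Probit from % viability against untreated cells. Triplicate, at least two independent experiments.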

[17] = system: Candida albicans; assay: Growth inhibition of Candida albicans ATCC 10231 at 15.62 ug/ml incubated for 48 hrs under dark condition by broth microdilution method relative to control; assay type: functional; details: ATCC 10231, 48 h, read-out: GI; procedure, shortened: as §2
[18] = system: Cryptococcus neoformans; assay: Antifungal activity against Cryptococcus neoformans ATCC 32264 incubated for 48 hrs under dark condition by broth microdilution method; assay type: functional; details: ATCC 32264, 48 h; procedure, shortened: as §3
[19] = system: Plasmodium falciparum; assay: Antiplasmodial activity against chloroquine-sensitive Plasmodium falciparum 3D7 assessed as reduction in parasitic LDH activity after 48 hrs by Malstat reagent based […] method; assay type: functional; details: 3D7, 48 h
Procedure, shortened: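 Unsynchronized P. falciparum 3D7 at 0.5% parasitemia and 1% hematocrit in RPMI with 3% Albumax II. Exposed to 100, 25, 6.25 and 1.56 µg/mL for 48 h at 37 °C under 90% N2/5% CO2/5% O2. After three freeze-thaw cycles, LDH measured with Malstat and NBT/PES, 1 h in the dark, read at 650 nm. IC50 by Probit; triplicate, ≥2 experiments.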

[20] = system: Cryptococcus neoformans; assay: Growth inhibition of Cryptococcus neoformans ATCC 32264 at 3.4 ug/ml incubated for 48 hrs under dark condition by broth microdilution method relative to control; assay type: functional; details: ATCC 32264, 48 h, read-out: GI
[21] = system: Cryptococcus neoformans; assay: Growth inhibition of Cryptococcus neoformans ATCC 32264 at 15.62 ug/ml incubated for 48 hrs under dark condition by broth microdilution method relative to control; assay type: functional; details: ATCC 32264, 48 h, read-out: GI; procedure, shortened: as §2
[22] = system: Escherichia coli; assay: Antibacterial activity against Escherichia coli ATCC 25922 after 24 hrs by resazurin dye based microdilution assay; assay type: functional; details: ATCC 25922, 24 h; procedure, shortened: as §1
[23] = system: Cryptococcus neoformans; assay: Growth inhibition of Cryptococcus neoformans ATCC 32264 at 7.8 ug/ml incubated for 48 hrs under dark condition by broth microdilution method relative to control; assay type: functional; details: ATCC 32264, 48 h, read-out: GI; procedure, shortened: as §2
[24] = system: Candida albicans; assay: Growth inhibition of Candida albicans ATCC 10231 at 3.4 ug/ml incubated for 48 hrs under dark condition by broth microdilution method relative to control; assay type: functional; details: ATCC 10231, 48 h, read-out: GI
[25] = system: Klebsiella pneumoniae; assay: Antibacterial activity against ESBL positive Klebsiella pneumoniae ATCC 700603 after 24 hrs by resazurin dye based microdilution assay; assay type: functional; details: Klebsiella pneumoniae, 700603, 24 h; procedure, shortened: as §1
[26] = system: Candida albicans; assay: Growth inhibition of Candida albicans ATCC 10231 at 250 ug/ml incubated for 48 hrs under dark condition by broth microdilution method relative to control; assay type: functional; details: ATCC 10231, 48 h, read-out: GI; procedure, shortened: as §2
[27] = system: Cryptococcus neoformans; assay: Growth inhibition of Cryptococcus neoformans ATCC 32264 at 31.25 ug/ml incubated for 48 hrs under dark condition by broth microdilution method relative to control; assay type: functional; details: ATCC 32264, 48 h, read-out: GI; procedure, shortened: as §2
[28] = system: Candida albicans; assay: Growth inhibition of Candida albicans ATCC 10231 at 31.25 ug/ml incubated for 48 hrs under dark condition by broth microdilution method relative to control; assay type: functional; details: ATCC 10231, 48 h, read-out: GI; procedure, shortened: as §2

CC(=O)N1N=C(c2ccc(C)cc2)CC1c1cccc(Nc2ccnc3cc(Cl)ccc23)c1 (stereo not given)
EC50 [1]: 1.62 µg/mL (≈ 3.56 µM)
MIC [2]: > 1000 µg/mL
MIC [3]: > 1000 µg/mL
inhibition of growth at 62.5 µg/mL [4]: 42.9%
inhibition of growth at 125 µg/mL [5]: 46.2%
MIC [6]: > 1000 µg/mL
inhibition of growth at 62.5 µg/mL [7]: 35.9%
MIC [8]: > 1000 µg/mL
inhibition of growth at 125 µg/mL [9]: 54.7%
EC50 [10]: 1.55 µg/mL (≈ 3.41 µM)
MIC [11]: > 1000 µg/mL
inhibition of growth at 7.8 µg/mL [12]: 20.6%
inhibition of growth at 250 µg/mL [13]: 100%
MIC50 [14]: 250 µg/mL (≈ 549 µM)
MIC80 [14]: ≥ 250 µg/mL
MIC [15]: > 1000 µg/mL
LC50 [16]: 4.4 µg/mL (≈ 9.67 µM)
inhibition of growth at 15.62 µg/mL [17]: 31.4%
MIC50 [18]: 125 µg/mL (≈ 275 µM)
MIC80 [18]: 250 µg/mL (≈ 549 µM)
EC50 [19]: 17.5 µg/mL (≈ 38.5 µM)
inhibition of growth at 3.4 µg/mL [20]: 13.2%
inhibition of growth at 15.62 µg/mL [21]: 29.6%
MIC [22]: > 1000 µg/mL
inhibition of growth at 7.8 µg/mL [23]: 29.2%
inhibition of growth at 3.4 µg/mL [24]: 15.9%
MIC [25]: > 1000 µg/mL
inhibition of growth at 250 µg/mL [26]: 67.8%
inhibition of growth at 31.25 µg/mL [27]: 33.7%
inhibition of growth at 31.25 µg/mL [28]: 32.2%
